From ChEMBL document CHEMBL5143722, “Antimicrobial Peptides against Multidrug-Resistant Pseudomonas aeruginosa Biofilm from Cystic Fibrosis Patients” (J Med Chem, 2022) come the findings set out here.

Calls of active or inactive are those of the source. The rule behind the calls is not given here.

Data set [1] deals with Pseudomonas aeruginosa. The experiment in a line: Antibiofilm activity against Pseudomonas aeruginosa PAO1 in artificial sputum medium at 50 uM incubated for 24 hrs by resazurin staining based microtiter plate method. Type of data set: functional, organism-based. Summed up: (§1)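 Washed overnight culture set to OD ~0.05 in BM2, diluted 1:100 into artificial sputum medium (pH 6.9) in 24-well plates. Grown 3 days aerobically at 37 °C with agitation. Peptides (12.5–100 μM) added for 24 h with agitation. Biofilm disrupted by cellulase for 1 h at 37 °C. Resazurin 0.02% for 1–2 h, fluorescence ex 530/em 590 nm; viability as % of untreated wells.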

Data set [2] relates to Pseudomonas aeruginosa. The experiment in a line: Antibiofilm activity against Pseudomonas aeruginosa clinical isolate 99 assessed as inhibition of biofilm formation at 1.56 uM incubated for 24 hrs by crystal violet staining based microtiter plate method. Format: functional, organism-based. Summed up: (§2)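 Washed overnight cultures in BM2 medium at 1 × 10^6 CFU/mL with 2-fold serial peptide dilutions in a U-bottom 96-well plate. Incubated 24 h at 37 °C without agitation. Unattached cells washed off, then 0.1% crystal violet stain read at 590 nm. No-bacteria blanks. Biomass expressed as % of untreated biofilm. At least three biological repeats.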

Data set [3] relates to Pseudomonas aeruginosa. The experiment in a line: Antibiofilm activity against Pseudomonas aeruginosa clinical isolate 59 assessed as inhibition of biofilm formation at 1.56 uM incubated for 24 hrs by crystal violet staining based microtiter plate method. Format: functional, organism-based. In a few lines: as §2
For data set [4], the system named is Pseudomonas aeruginosa. The data set is described as follows: Antibiofilm activity against Pseudomonas aeruginosa clinical isolate 52 assessed as inhibition of biofilm formation at 1.56 uM incubated for 24 hrs by crystal violet staining based microtiter plate method. Format: functional, organism-based. In a few lines:
as §2

Data set [5] has as its system Pseudomonas aeruginosa. The data set is described as follows: Antibiofilm activity against Pseudomonas aeruginosa clinical isolate 71 assessed as inhibition of biofilm formation at 1.56 uM incubated for 24 hrs by crystal violet staining based microtiter plate method. Format: functional, organism-based. Summed up:
as §2

In data set [6] the test system is Pseudomonas aeruginosa. The data set is described as follows: Antibiofilm activity against Pseudomonas aeruginosa assessed as inhibition of biofilm formation at 0.5 times of MIC incubated for 24 hrs by crystal violet staining based microtiter plate method. Format: functional, organism-based. In a few lines:
as §2

The subject of data set [7] is Pseudomonas aeruginosa. The data set is described as follows: Antibiofilm activity against Pseudomonas aeruginosa clinical isolate 24 assessed as inhibition of biofilm formation at 1.56 uM incubated for 24 hrs by crystal violet staining based microtiter plate method. Format: functional, organism-based. Summed up:
as §2

Data set [8] relates to Pseudomonas aeruginosa. The data set is described as follows: Bactericidal activity against Pseudomonas aeruginosa clinical isolate 46 derived from cystic fibrosis patient sputum assessed as killing rate at 10 uM measured after 1 hr by time-kill assay relative to control. Format: functional. Summed up: (§3)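 Pooled CF patient sputum diluted 10-fold in 10 mM phosphate buffer (pH 7.0), centrifuged and 0.22 μm filtered. Bacteria at 10^6 CFU/mL in 10% sputum supernatant with 10 μM peptide for 1 h at 37 °C. Diluted and plated on LB agar; colonies counted against untreated plates.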

Data set [9] has as its system Pseudomonas aeruginosa. The experiment in a line: Antibiofilm activity against Pseudomonas aeruginosa clinical isolate 82 in artificial sputum medium at 100 uM incubated for 24 hrs by resazurin staining based microtiter plate method. Format: functional, organism-based. In a few lines: as §1
In general terms: Resazurin is reduced to fluorescent resorufin, in cell work by metabolically active cells.

The test system of data set [10] is Pseudomonas aeruginosa. The experiment in a line: Antibiofilm activity against Pseudomonas aeruginosa clinical isolate 172 assessed as inhibition of biofilm formation at 1.56 uM incubated for 24 hrs by crystal violet staining based microtiter plate method. Format: functional, organism-based. Summed up:
as §2

The test system of data set [11] is Pseudomonas aeruginosa. The data set is described as follows: Antibiofilm activity against Pseudomonas aeruginosa clinical isolate 82 assessed as inhibition of biofilm formation at 1.56 uM incubated for 24 hrs by crystal violet staining based microtiter plate method. Format: functional, organism-based. In a few lines:
as §2

Data set [12] relates to Pseudomonas aeruginosa. The data set is described as follows: Antibiofilm activity against Pseudomonas aeruginosa clinical isolate 46 assessed as inhibition of biofilm formation at 1.56 uM incubated for 24 hrs by crystal violet staining based microtiter plate method. Format: functional, organism-based. In a few lines:
as §2

The subject of data set [13] is Pseudomonas aeruginosa. The data set is described as follows: Bactericidal activity against Pseudomonas aeruginosa clinical isolate 24 derived from cystic fibrosis patient sputum assessed as killing rate at 10 uM measured after 1 hr by time-kill assay relative to control. Type of data set: functional. Summed up: as §3
Data set [14] deals with Pseudomonas aeruginosa. The data set is described as follows: Antibiofilm activity against Pseudomonas aeruginosa clinical isolate 46 in artificial sputum medium at 100 uM incubated for 24 hrs by resazurin staining based microtiter plate method. Format: functional, organism-based. Summed up:
as §1

Data set [15] deals with Pseudomonas aeruginosa. The experiment in a line: Antibiofilm activity against Pseudomonas aeruginosa PAO1 in artificial sputum medium at 100 uM incubated for 24 hrs by resazurin staining based microtiter plate method. Format: functional, organism-based. Summed up:
as §1

Data set [16] has as its system Pseudomonas aeruginosa. The experiment in a line: Antibiofilm activity against Pseudomonas aeruginosa clinical isolate 29 assessed as inhibition of biofilm formation at 1.56 uM incubated for 24 hrs by crystal violet staining based microtiter plate method. Type of data set: functional, organism-based. Summed up:
as §2

Data set [17] has as its system Pseudomonas aeruginosa. The experiment in a line: Induction of biofilm degradation of Pseudomonas aeruginosa clinical isolate 24 derived from cystic fibrosis patient sputum at 1.56 to 50 uM by crystal violet based staining analysis. Type of data set: functional. The settings on record: dose 1.56-50 µM. Summed up: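 Biofilm grown from 1 × 10^6 CFU/mL in pooled CF patient sputum diluted 10-fold with BM2, static, 37 °C, 24 h. Unattached cells rinsed off, then serial peptide dilutions (1.56–50 μM) applied for 1 h. Washed and stained with 0.1% crystal violet, read at 590 nm. Reported as % of untreated biomass, with no-bacteria blanks.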

Data set [18] relates to Pseudomonas aeruginosa. The data set is described as follows: Antibiofilm activity against Pseudomonas aeruginosa clinical isolate 24 in artificial sputum medium at 50 uM incubated for 24 hrs by resazurin staining based microtiter plate method. Type of data set: functional, organism-based. Summed up:
as §1

The test system of data set [19] is Pseudomonas aeruginosa. The data set is described as follows: Antibiofilm activity against Pseudomonas aeruginosa clinical isolate 251 assessed as inhibition of biofilm formation at 1.56 uM incubated for 24 hrs by crystal violet staining based microtiter plate method. Type of data set: functional, organism-based. In a few lines:
as §2

Data set [20] can be described thus: Drug degradation in cystic fibrosis patient derived sputum assessed as remaining activity at 100 uM measured after 30 mins by RP-HPLC analysis. Type of data set: ADME, tissue-based. The conditions noted are these: human, read-out: Drug degradation. Summed up:
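Pooled CF patient sputum diluted 10-fold in Ca/Mg-free DPBS, centrifuged at 1000 rpm for 10 min. Peptide added to the supernatant at 100 μM final and held at 37 °C. Stopped with 10% HCl. Residual peptide measured by RP-HPLC on C18 with a 20–60% ACN gradient (0.1% TFA) over 50 min, as % of the unincubated mixture.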

The subject of data set [21] is Pseudomonas aeruginosa. The data set is described as follows: Induction of biofilm degradation of Pseudomonas aeruginosa clinical isolate 995 at sub MIC concentration incubated for 1 hr by crystal violet staining analysis. Type of data set: functional. In a few lines: (§4)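 Bacteria at 1 × 10^6 CFU/mL in BM2 grown static at 37 °C for 24 h to form biofilm. Wells rinsed of unattached cells, then exposed for 1 h to serial peptide dilutions (1.56–50 μM). Washed, stained with 0.1% crystal violet, A590 read. Biomass given as % of untreated biofilm; no-bacteria wells as blanks. At least three biological repeats.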

Data set [22] deals with Pseudomonas aeruginosa. The data set is described as follows: Induction of biofilm degradation of Pseudomonas aeruginosa clinical isolate 59 at 50 uM incubated for 1 hr by crystal violet staining analysis.
The test system of data set [23] is Pseudomonas aeruginosa. The data set is described as follows: Induction of biofilm degradation of Pseudomonas aeruginosa clinical isolate PAO1 at sub MIC concentration incubated for 1 hr by crystal violet staining analysis. Type of data set: functional. Summed up:
as §4

For data set [24], the system named is Pseudomonas aeruginosa. The experiment in a line: Induction of biofilm degradation of Pseudomonas aeruginosa clinical isolate 251 at sub MIC concentration incubated for 1 hr by crystal violet staining analysis. Format: functional. In a few lines: as §4
Data set [25] has as its system Pseudomonas aeruginosa. The experiment in a line: Induction of biofilm degradation of Pseudomonas aeruginosa clinical isolate 29 at sub MIC concentration incubated for 1 hr by crystal violet staining analysis. Type of data set: functional. In a few lines: as §4
Data set [26] relates to Pseudomonas aeruginosa. The data set is described as follows: Induction of biofilm degradation of Pseudomonas aeruginosa clinical isolate 25 at sub MIC concentration incubated for 1 hr by crystal violet staining analysis. Format: functional. Summed up:
as §4

The subject of data set [27] is Pseudomonas aeruginosa. The data set is described as follows: Induction of biofilm degradation of Pseudomonas aeruginosa clinical isolate 72 at sub MIC concentration incubated for 1 hr by crystal violet staining analysis. Type of data set: functional. Summed up: as §4
The subject of data set [28] is Pseudomonas aeruginosa. The experiment in a line: Induction of biofilm degradation of Pseudomonas aeruginosa clinical isolate 172 at sub MIC concentration incubated for 1 hr by crystal violet staining analysis. Type of data set: functional. Summed up: as §4

For the compound `CC(C)C[C@H](NC(=O)[C@H](CC(C)C)NC(=O)[C@H](CCCCN)NC(=O)[C@H](CC(C)C)NC(=O)[C@H](CC(C)C)NC(=O)[C@H](CCCCN)NC(=O)[C@H](CCCCN)NC(=O)[C@H](CC(C)C)NC(=O)[C@H](CC(C)C)NC(=O)[C@H](CCCCN)NC(=O)[C@H](CCCCN)NC(=O)[C@H](CC(C)C)NC(=O)[C@H](CC(C)C)NC(=O)[C@H](CCCCN)NC(=O)[C@@H](N)CC(C)C)C(N)=O`, the result in [1], in data set [9], in data set [14], in [15], in data set [17] and in data set [18] was Active. In addition, the inhibition entry in data set [2], in [3], in [4], in data set [5], in data set [6] and in data set [7] was “Active” throughout. In addition, the inhibition entry in data set [10], in [11], in [12], in data set [16] and in data set [19] was “Active” in each case. For the same compound, the Activity in data set [8] and in [13] was more than 97.91% in each case.
Regarding `CC[C@H](C)[C@H](NC(=O)[C@H](CCCCN)NC(=O)[C@H](CCC(=O)O)NC(=O)[C@H](CCCCN)NC(=O)[C@H](CO)NC(=O)[C@H](CCCCN)NC(=O)[C@H](CCCNC(=N)N)NC(=O)[C@H](Cc1ccccc1)NC(=O)[C@H](Cc1ccccc1)NC(=O)[C@H](CC(=O)O)NC(=O)CNC(=O)[C@H](CC(C)C)NC(=O)[C@@H](N)CC(C)C)C(=O)NCC(=O)N[C@@H](CCCCN)C(=O)N[C@@H](CCC(=O)O)C(=O)N[C@@H](Cc1ccccc1)C(=O)N[C@@H](CCCCN)C(=O)N[C@@H](CCCNC(=N)N)C(=O)N[C@H](C(=O)N[C@H](C(=O)N[C@@H](CCC(N)=O)C(=O)N[C@@H](CCCNC(=N)N)C(=O)N[C@H](C(=O)N[C@@H](CCCCN)C(=O)N[C@@H](CC(=O)O)C(=O)N[C@@H](Cc1ccccc1)C(=O)N[C@@H](CC(C)C)C(=O)N[C@@H](CCCNC(=N)N)C(=O)N[C@@H](CC(N)=O)C(=O)N[C@@H](CC(C)C)C(=O)N[C@H](C(=O)N1CCC[C@H]1C(=O)N[C@@H](CCCNC(=N)N)C(=O)N[C@H](C(=O)N[C@@H](CCC(=O)O)C(=O)N[C@@H](CO)C(N)=O)[C@@H](C)O)C(C)C)[C@@H](C)CC)C(C)C)[C@@H](C)CC`, the metabolised at 0.5 h, 100 µM in data set [20] came out at 100%.
`CC(C)C[C@H](NC(=O)[C@H](CC(C)C)NC(=O)[C@H](CC(C)C)NC(=O)[C@H](CC(C)C)NC(=O)[C@H](CC(C)C)NC(=O)[C@H](CC(C)C)NC(=O)[C@H](CC(C)C)NC(=O)[C@H](CC(C)C)NC(=O)[C@H](CC(C)C)NC(=O)[C@H](CCCCN)NC(=O)[C@H](CCCCN)NC(=O)[C@@H](N)CCCCN)C(=O)N[C@@H](CCCCN)C(=O)N[C@@H](CCCCN)C(=O)N[C@@H](CCCCN)C(N)=O`: the outcome in [21], in data set [23], in [24], in data set [25], in data set [26] and in data set [27] was Active. For the same compound, the result in [28] was Active. In addition, the Activity in [22] was determined as 40%.
